From ChEMBL document CHEMBL4138050, “Discovery of selective cystathionine β-synthase inhibitors by high-throughput screening with a fluorescent thiol probe” (Medchemcomm, 2017)
Active and inactive are the calls of the source. The calls are words filed in the database; no cut-off is given here.

Legend:
[1] = target: T1, Cystathionine gamma-lyase (Homo sapiens, UniProt P32929); assay: Inhibition of N-terminal His-tagged CSE extracted from human HepG2 cells expressed in Escherichia coli BL21 (DE3) using cysteine as substrate assessed as decrease in H2S production preincubated for 3 mins in presence of lead nitrate followed by cysteine addition
How it was run: (§1)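 The H2S-producing activity of the purified human enzyme was measured with cysteine and homocysteine as substrates in 50 mM HEPES, pH 7.4, with 0.4 mM lead nitrate (lead sulfide read-out).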

[2] = target: T2, Cystathionine beta-synthase (Homo sapiens, UniProt P35520); assay: Inhibition of full-length GST-fused human CBS using cysteine/homocysteine as substrate assessed as decrease in H2S production preincubated for 3 mins in presence of homocysteine and lead nitrate followed by cysteine addition; how it was run: as §1
T2 sequence (P35520 whole entry): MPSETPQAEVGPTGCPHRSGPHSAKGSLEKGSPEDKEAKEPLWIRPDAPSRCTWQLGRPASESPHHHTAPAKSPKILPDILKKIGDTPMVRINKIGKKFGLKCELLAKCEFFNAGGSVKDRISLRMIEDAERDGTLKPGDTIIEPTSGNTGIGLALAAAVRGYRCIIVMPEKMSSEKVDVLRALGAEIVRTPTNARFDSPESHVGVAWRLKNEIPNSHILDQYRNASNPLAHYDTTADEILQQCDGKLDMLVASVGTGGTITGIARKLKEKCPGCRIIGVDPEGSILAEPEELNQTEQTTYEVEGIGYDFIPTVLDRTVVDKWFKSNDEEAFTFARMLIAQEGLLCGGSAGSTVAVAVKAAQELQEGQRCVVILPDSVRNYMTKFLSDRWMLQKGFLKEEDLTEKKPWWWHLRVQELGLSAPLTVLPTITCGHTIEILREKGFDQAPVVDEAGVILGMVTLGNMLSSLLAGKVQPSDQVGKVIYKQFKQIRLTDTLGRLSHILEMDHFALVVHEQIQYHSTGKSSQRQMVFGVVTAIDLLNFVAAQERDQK

[3] = target: T3, Cystathionine beta-synthase (Homo sapiens) (UniProt P35520); assay: Reversible inhibition of full-length GST-fused human CBS using cysteine/homocysteine as substrate assessed as decrease in H2S production at 100 uM preincubated for 1 hr followed by ultrafiltration for 5 times
T3 sequence (whole entry): T2 sequence (P35520 whole entry)

HT-29 = assay: Antiproliferative activity against human HT-29 cells assessed as decrease in cell viability after 24 hrs by CCK8 assay; format: functional, cell-based; settings: HT-29, 24 h
How it was run: (§2)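 Viability of HT29 colon cancer cells and of NCM356 normal colon mucosal epithelial cells was measured across a concentration range and expressed relative to the control group. IC50 was taken from the dose–response curve. For HT29, values are means ± SD with n = 6.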

Homo sapiens = species: Homo sapiens; assay: Selectivity ratio of IC50 for N-terminal His-tagged CSE extracted from human HepG2 cells expressed in Escherichia coli BL21 (DE3) using cysteine as substrate assessed as decrease in H2S production to IC50 for full-length GST-fused human CBS using cysteine/homocysteine as substrate assessed as decrease in H2S production
[4] = target: T1, Cystathionine gamma-lyase; assay: Inhibition of N-terminal His-tagged CSE extracted from human HepG2 cells expressed in Escherichia coli BL21 (DE3) using methylcysteine as substrate measured for 10 mins by CPM probe-based fluorescence assay
How it was run: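 Methanethiol release by purified human CSE was monitored continuously with 10 mM methylcysteine as substrate in 50 mM HEPES, pH 7.4. Thiol was trapped by the CPM fluorescent probe and read at 460 nm (excitation 400 nm). IC50 was taken from the dose–response curve.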

[5] = Antiproliferative activity against human NCM356 cells assessed as decrease in cell viability after 24 hrs by CCK8 assay; format: cell-based; how it was run: as §2
[6] = target: T2, Cystathionine beta-synthase; assay: Inhibition of full-length GST-fused human CBS using methylcysteine as substrate measured for 10 mins by CPM probe-based fluorescence assay
How it was run: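 Enzyme source: full-length wild-type hCBS, 2 μg per reaction. Substrate: 10 mM methylcysteine. Buffer: 50 mM HEPES, pH 7.4, with 15 μM CPM thiol probe. Read-out: CH3SH release, followed as fluorescence at 460 nm (excitation 400 nm) over 600 s. Screening positive control: 100 μM AOAA. Secondary screen: compounds at 50 μM.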

[7] = Selectivity index, ratio of IC50 for human NCM356 cells to IC50 for human HT-29 cells; format: toxicity; settings: NCM356 cells versus HT-29 cells

T1 sequence (P32929 whole entry): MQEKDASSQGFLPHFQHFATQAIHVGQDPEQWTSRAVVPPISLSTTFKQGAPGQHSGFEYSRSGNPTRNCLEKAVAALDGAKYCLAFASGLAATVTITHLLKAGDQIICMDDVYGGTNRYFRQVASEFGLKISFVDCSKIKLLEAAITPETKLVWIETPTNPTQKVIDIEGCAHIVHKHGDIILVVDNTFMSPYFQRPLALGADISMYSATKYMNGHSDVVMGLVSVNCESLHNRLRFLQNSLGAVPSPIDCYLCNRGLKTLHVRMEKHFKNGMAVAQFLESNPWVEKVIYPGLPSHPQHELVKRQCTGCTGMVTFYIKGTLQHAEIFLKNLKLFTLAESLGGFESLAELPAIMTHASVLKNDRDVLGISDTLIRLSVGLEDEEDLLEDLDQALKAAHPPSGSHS

Compound | IC50 [2] [µM] | inhibition [3] | IC50 [1] [µM] | IC50 (HT-29) [µM] | Ratio IC50 (Homo sapiens) | IC50 [4] [µM] | IC50 [6] [µM] | inhibition [1] | IC50 [5] [µM] | selectivity ratio [7]
O=C(CCCCCCCCc1ccccc1)c1c(O)cc(O)cc1O | 8.1 | Active | – | – | > 10 | – | – | – | – | –
O=c1cc(-c2ccc(O)cc2)oc2c(-c3c(O)cc(O)c4c(=O)cc(-c5ccc(O)cc5)oc34)c(O)cc(O)c12 [CUPRESSUFLAVONE] | 11.5 | Active | > 400 | ≥ 50 | – | – | – | – | – | –
Cc1cc(O)c2c(=O)c3c(O)cc(O)c4c5c(O)cc(O)c6c(=O)c7c(O)cc(C)c8c1c2c(c34)c(c78)c65 [HYPERICIN] | 3.1 | Active | – | – | > 10 | – | – | – | – | –
O=c1c(O)c(-c2cc(O)c(O)c(O)c2)oc2cc(O)cc(O)c12 [MYRICETIN] | 18.8 | Active | – | – | – | – | – | Active | – | –
COc1ccc(-c2cc(=O)c3c(O)cc(O)c(-c4cc(-c5cc(=O)c6c(O)cc(O)cc6o5)ccc4O)c3o2)cc1 [PODOCARPUSFLAVONE A] | 8.9 | Active | > 400 | 7.9 | – | – | – | – | 36 | 5
COc1ccc([C@H]2Oc3cc(O)cc(O)c3C(=O)[C@@H]2[C@H]2C(=O)c3c(O)cc(O)cc3O[C@@H]2c2ccc(O)cc2)cc1 [SIKOKIANIN C] | 9.2 | Active | > 400 | 1.5 | – | – | – | – | 19 | 10

Further lines, with some results ahead:

IC50 [2] [µM] | inhibition [3] | IC50 [1] [µM] | IC50 (HT-29) [µM] | Ratio IC50 (Homo sapiens) | IC50 [4] [µM] | IC50 [6] [µM] | Compound | inhibition [1] | IC50 [5] [µM] | selectivity ratio [7]
5.9 | Active | – | – | – | – | – | Oc1ccc(-c2oc3cc(O)cc4c3c2-c2cc(O)cc3c2[C@H](c2cc(O)cc5c2[C@@H]4[C@H](c2ccc(O)cc2)O5)[C@@H](c2ccc(O)cc2)O3)cc1 | Active | – | –
6.2 | Active | > 400 | 1.5 to 13.5 | – | – | – | C[C@@H]1O[C@@H](Oc2c(-c3ccc(O)cc3)oc3cc(O)cc(O)c3c2=O)[C@H](OC(=O)/C=C\c2ccc(O)cc2)[C@H](O)[C@H]1OC(=O)/C=C\c1ccc(O)cc1 | – | – | –
7.4 | Active | – | – | > 10 | – | – | Oc1cc(O)cc(CCC/C=C\CCCCCCCCCc2cc(O)cc(O)c2)c1 | – | – | –
4 | – | 4 | 140 | – | 0.57 | 1 | NOCC(=O)O [CARBOXYMETHOXYLAMINE] | – | 800 | –
